# Experimental data reported in ChEMBL document CHEMBL2346664, “Synthesis, characterization and in vitro anticancer evaluation of novel 1,2,4-triazolin-3-one derivatives” (2013).
# Columns and labels:
# Type in all cases: functional
# UO-31 [1] = assay: Growth inhibition of human UO31 cells assessed as cell growth at 10 '-6 M after 48 hrs by sulforhodamine B assay; conditions: UO-31, 48 h, read-out: Activity
# OVCAR-5 [2] = assay: Growth inhibition of human OVCAR5 cells assessed as cell growth at 10 '-6 M after 48 hrs by sulforhodamine B assay; conditions: OVCAR-5, 48 h, read-out: Activity
# OVCAR-5 [3] = assay: Growth inhibition of human OVCAR5 cells assessed as growth inhibition at 10 uM after 48 hrs by sulforhodamine B assay; conditions: OVCAR-5, 48 h, read-out: GI
# OVCAR-4 = assay: Growth inhibition of human OVCAR4 cells assessed as growth inhibition at 10 uM after 48 hrs by sulforhodamine B assay; conditions: OVCAR-4, 48 h, read-out: GI
# IGROV-1 = assay: Growth inhibition of human IGROV1 cells assessed as growth inhibition at 10 uM after 48 hrs by sulforhodamine B assay; conditions: IGROV-1, 48 h, read-out: GI
# SF-295 = assay: Growth inhibition of human SF295 cells assessed as growth inhibition at 10 uM after 48 hrs by sulforhodamine B assay; conditions: SF-295, 48 h, read-out: GI
# SF-268 [4] = assay: Growth inhibition of human SF268 cells assessed as growth inhibition at 10 uM after 48 hrs by sulforhodamine B assay; conditions: SF-268, 48 h, read-out: GI
# HT-29 = assay: Growth inhibition of human HT-29 cells assessed as growth inhibition at 10 uM after 48 hrs by sulforhodamine B assay; conditions: HT-29, 48 h, read-out: GI
# MCF7 = assay: Growth inhibition of human MCF7 cells assessed as cell growth at 10 '-4 M after 48 hrs by sulforhodamine B assay; conditions: MCF7, 48 h, read-out: Activity
# RXF 393 = assay: Growth inhibition of human RXF393 cells assessed as cell growth at 10 '-4 M after 48 hrs by sulforhodamine B assay; conditions: RXF 393, 48 h, read-out: Activity
# SF-268 [5] = assay: Growth inhibition of human SF268 cells assessed as cell growth at 10 '-6 M after 48 hrs by sulforhodamine B assay; conditions: SF-268, 48 h, read-out: Activity
# BT-549 = assay: Growth inhibition of human BT549 cells assessed as cell growth at 10 '-7 M after 48 hrs by sulforhodamine B assay; conditions: BT-549, 48 h, read-out: Activity
# Method in brief: (§1)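 Percent growth at each of the five concentrations of the 48 h continuous-exposure NCI SRB screen. Drug stocks were in DMSO at 400× the top final concentration and diluted in medium with gentamicin. Growth was calculated as [(Ti-Tz)/(C-Tz)]×100 when Ti ≥ Tz, or [(Ti-Tz)/Tz]×100 when Ti < Tz. Tz plates were fixed at drug addition; untreated wells served as control. Absorbance was read at 515 nm.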
# OVCAR-8 = assay: Growth inhibition of human OVCAR8 cells assessed as cell growth at 10 '-7 M after 48 hrs by sulforhodamine B assay; conditions: OVCAR-8, 48 h, read-out: Activity
# SW-620 [6] = assay: Growth inhibition of human SW620 cells assessed as cell growth at 10 '-7 M after 48 hrs by sulforhodamine B assay; conditions: SW-620, 48 h, read-out: Activity
# PC-3 [7] = assay: Growth inhibition of human PC3 cells assessed as cell growth at 10 '-5 M after 48 hrs by sulforhodamine B assay; conditions: PC-3, 48 h, read-out: Activity
# UO-31 [8] = assay: Growth inhibition of human UO31 cells assessed as cell growth at 10 '-5 M after 48 hrs by sulforhodamine B assay; conditions: UO-31, 48 h, read-out: Activity
# SW-620 [9] = assay: Growth inhibition of human SW620 cells after 48 hrs by sulforhodamine B assay; conditions: SW-620, 48 h
# KM12 = assay: Growth inhibition of human KM12 cells after 48 hrs by sulforhodamine B assay; conditions: KM12, 48 h
# Method in brief: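 NCI 60-cell-line five-dose screen. Cells were plated at 5,000–40,000/well by doubling time and grown 24 h at 37 °C, 5% CO2. Time-zero plates were TCA-fixed. Drug from DMSO stock was tested at 0.01, 0.1, 1, 10 and 100 µM final for 48 h continuous exposure. Read-out was SRB at 515 nm. GI50 is the concentration giving 50% reduction in net protein increase versus untreated control.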
# SN12C = assay: Growth inhibition of human SN12C cells assessed as growth inhibition at 10 uM after 48 hrs by sulforhodamine B assay; conditions: read-out: GI
# HOP-62 = assay: Growth inhibition of human HOP62 cells assessed as cell growth at 10 '-7 M after 48 hrs by sulforhodamine B assay; conditions: HOP-62, 48 h, read-out: Activity
# A549 = assay: Growth inhibition of human A549 cells assessed as cell growth at 10 '-7 M after 48 hrs by sulforhodamine B assay; conditions: A549, 48 h, read-out: Activity; method in brief: as §1
# RPMI-8226 = assay: Growth inhibition of human RPMI8226 cells assessed as cell growth at 10 '-7 M after 48 hrs by sulforhodamine B assay; conditions: RPMI-8226, 48 h, read-out: Activity
# PC-3 [10] = assay: Growth inhibition of human PC3 cells assessed as cell growth at 10 '-8 M after 48 hrs by sulforhodamine B assay; conditions: PC-3, 48 h, read-out: Activity
# UACC-257 [11] = assay: Growth inhibition of human UACC257 cells assessed as cell growth at 10 '-5 M after 48 hrs by sulforhodamine B assay; conditions: UACC-257, 48 h, read-out: Activity
# SK-MEL-2 [12] = assay: Growth inhibition of human SK-MEL-2 cells assessed as cell growth at 10 '-5 M after 48 hrs by sulforhodamine B assay; conditions: SK-MEL-2, 48 h, read-out: Activity
# LOX IMVI = assay: Growth inhibition of human LOXIMVI cells assessed as cell growth at 10 '-5 M after 48 hrs by sulforhodamine B assay; conditions: read-out: Activity
# UACC-257 [13] = assay: Growth inhibition of human UACC257 cells assessed as cell growth at 10 '-8 M after 48 hrs by sulforhodamine B assay; conditions: UACC-257, 48 h, read-out: Activity
# SK-MEL-2 [14] = assay: Growth inhibition of human SK-MEL-2 cells assessed as cell growth at 10 '-8 M after 48 hrs by sulforhodamine B assay; conditions: SK-MEL-2, 48 h, read-out: Activity
# MDA-MB-435 = assay: Growth inhibition of human MDA-MB-435 cells assessed as cell growth at 10 '-8 M after 48 hrs by sulforhodamine B assay; conditions: MDA-MB-435, 48 h, read-out: Activity
# NCI-H522 = assay: Growth inhibition of human NCI-H522 cells assessed as cell growth at 10 uM after 48 hrs by sulforhodamine B assay; conditions: NCI-H522, 48 h, read-out: Activity
# [15] = read-out: LD50 (the source's name)
compound,measurement,setting,value
Cc1cc(=O)oc2cc(OCCn3c(C)nn(-c4ccc(Cl)cc4)c3=O)ccc12,growth at 1 µM,UO-31 [1],74%
same,growth at 1 µM,OVCAR-5 [2],89%
same,inhibition of growth at 10 µM,OVCAR-5 [3],61.2%
same,inhibition of growth at 10 µM,OVCAR-4,32.9%
same,inhibition of growth at 10 µM,IGROV-1,40.3%
same,inhibition of growth at 10 µM,SF-295,86%
same,inhibition of growth at 10 µM,SF-268 [4],49.7%
same,inhibition of growth at 10 µM,HT-29,99.3%
same,growth at 100 µM,MCF7,21%
same,growth at 100 µM,RXF 393,-21%
same,growth at 1 µM,SF-268 [5],87%
same,growth at 0.1 µM,BT-549,104%
same,growth at 0.1 µM,OVCAR-8,98%
same,growth at 0.1 µM,SW-620 [6],98%
same,growth at 10 µM,PC-3 [7],48%
same,growth at 10 µM,UO-31 [8],51%
same,GI50,SW-620 [9],2200 nM
same,TGI,SW-620 [9],> 1000 nM
same,CC50,SW-620 [9]; [15],> 1000 nM
same,GI50,KM12,1660 nM
same,TGI,KM12,> 1000 nM
same,CC50,KM12; [15],> 1000 nM
same,inhibition of growth at 10 µM,SN12C,48.2%
same,growth at 0.1 µM,HOP-62,103%
same,growth at 0.1 µM,A549,98%
same,growth at 0.1 µM,RPMI-8226,97%
same,growth at 0.01 µM,PC-3 [10],97%
same,growth at 10 µM,UACC-257 [11],40%
same,growth at 10 µM,SK-MEL-2 [12],62%
same,growth at 10 µM,LOX IMVI,39%
same,growth at 0.01 µM,UACC-257 [13],95%
same,growth at 0.01 µM,SK-MEL-2 [14],104%
same,growth at 0.01 µM,MDA-MB-435,99%
Cc1nn(-c2ccc(Cl)cc2)c(=O)n1CCN1CCOCC1,growth at 10 µM,NCI-H522,69%
